Measurements collected from several papers.
Protocols differ between the studies behind these lines.
MAOA: Amine oxidase [flavin-containing] A (MAOA, Homo sapiens, UniProt P21397)
ADRA1A: Alpha-1A adrenergic receptor (ADRA1A, Homo sapiens, UniProt P35348)
MAL12: Alpha-glucosidase MAL12 (MAL12, Saccharomyces cerevisiae S288c, UniProt P53341)
FABP1: Fatty acid-binding protein, liver (FABP1, Homo sapiens, UniProt P07148)

With `CC[C@H](C)[C@H](N)C(=O)N1CCC[C@H]1C(=O)N1CCC[C@H]1C(=O)NCC(=O)N[C@H](C(=O)N1CCC[C@H]1C(=O)N[C@@H](Cc1ccc(O)cc1)C(=O)O)C(C)C` the IC50 was 829 µM (MAOA; enzyme activity, inhibitor, fluorescence).
With `O=P(Oc1ccccc1)(Oc1ccccc1)C(NCc1cncc2ccccc12)c1ccc(O)cc1` (stereo not shown) the IC50 was 1.9 µM (sn-1-specific diacylglycerol lipase ABHD11 (ABHD11, Homo sapiens, UniProt Q8NFV4); enzyme activity, inhibitor; lysate).
The Ki of `COc1cc2c3c(c1OC)-c1c(OC)ccc(Cl)c1CC3N(C)CC2` (racemic) is reported as 0.023 µM (ADRA1A; cell-free assay, radioligand).
`CN1C(=S)N(c2ccccc2)C(=O)/C1=C1/C(=O)N(C)c2ccc(Cl)cc21` gave an IC50 of 157 µM (MAL12; enzyme activity, inhibitor, absorbance).
With `O=S(=O)(O)C(F)(F)C(F)(F)C(F)(F)C(F)(F)C(F)(F)C(F)(F)F` the Kd was 11.2 µM (FABP1; ligand displacement, fluorescence).
With `COc1cc2c(cc1OC)CN(CCc1ccc(NC(=O)c3cccc4c(=O)c5cccc(OC)c5[nH]c34)cc1)CC2` the Ki was 0.183 µM (ADRA1A; cell-free assay).
`O=C(Nc1ccc([N+](=O)[O-])cc1Cl)c1cc(Cl)ccc1O` has a Kd of 9.69 µM (FABP1; ligand displacement, fluorescence).
`COc1cc(O)cc(/C=C/c2ccc(O)cc2)c1` has an IC50 of 11.7 µM (MAL12; enzyme activity, inhibitor, absorbance; pH 6.8).
For `CCc1ccc(N2C(=O)/C(=C3/C(=O)N(C)c4ccc(Cl)cc43)NC2=S)cc1`, the IC50 was 128 µM (MAL12; enzyme activity, inhibitor, absorbance).
`COc1cc2c3c(c1OC)-c1c(OC)ccc(Br)c1CC3N(C)CC2` (stereo not shown) gave a Ki of 0.016 µM (ADRA1A; cell-free assay, radioligand).
For `CCOC(=O)c1ccc(OC(=O)CCCCCN=C(N)N)cc1`, the IC50 was 15.6 µM (Kallikrein-7 (KLK7, Homo sapiens, UniProt P49862); enzyme activity, inhibitor).
With `Cc1cc(SC2=C(O)C[C@@](CCc3ccc(N)cc3)(C(C)C)OC2=O)c(C(C)(C)C)cc1CO` the Kd was 1.68 µM (FABP1; ligand displacement, fluorescence).
`CC[C@H](C)[C@H](NC(=O)[C@H](C)NC(=O)[C@H](CCC(=O)O)NC(=O)[C@H](Cc1c[nH]cn1)NC(=O)[C@H](CC(C)C)NC(=O)[C@@H](NC(=O)[C@H](Cc1ccccc1)NC(=O)[C@H](CO)NC(=O)[C@@H](NC(=O)[C@H](CC(C)C)NC(=O)[C@H](CC(=O)O)NC(=O)[C@H](CC(C)C)NC(=O)[C@@H]1CCCN1)[C@@H](C)O)C(C)C)C(=O)O` gave an IC50 of 73 µM (MAOA; enzyme activity, inhibitor, fluorescence).
